Legend:
[1] = target: T1, Sodium-dependent serotonin transporter (Rattus norvegicus, UniProt P31652); assay: Inhibition of [3H]paroxetine binding to rat cortex serotonin transporter
Procedure, shortened: (§1)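 Male Sprague-Dawley rat (200-250 g) brain tissue, 1.5 mg original wet weight, in 50 mM Tris, 120 mM NaCl, 5 mM KCl, pH 7.4, with 0.2 nM [3H]paroxetine and 10 test concentrations, 90 min at room temperature. 1 µM citalopram defines nonspecific binding. GF/B filtration.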

[2] = target: T2, Norepinephrine transporter (Rattus norvegicus, UniProt Q9WTR4); assay: Inhibition of [3H]nisoxetine binding to rat cerebral cortex norepinephrine transporter; assay type: tissue-based
Procedure, shortened: (§2)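 Male Sprague-Dawley rat (200-250 g) cerebral cortex, 8 mg per tube, in 50 mM Tris, 120 mM NaCl, 5 mM KCl, pH 7.4 at 4 °C, with [3H]nisoxetine and 10 test concentrations. 1 µM desipramine defines nonspecific binding. GF/B filtration, ice-cold washes.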

[3] = target: T1, Sodium-dependent serotonin transporter; assay: Displacement of [3H]paroxetine from serotonin transporter (5-HT) of rat cerebral cortex; assay type: tissue-based; procedure, shortened: as §1
[4] = target: Sodium-dependent dopamine transporter (Rattus norvegicus, UniProt P23977); assay: Inhibition of [3H]WIN-35428 binding to rat striatal dopamine transporter
[5] = target: T2, Norepinephrine transporter; assay: Displacement of [3H]nisoxetine from norepinephrine transporter (NET) of rat cerebral cortex; assay type: tissue-based; procedure, shortened: as §2

Chain of Sodium-dependent dopamine transporter (P23977 whole entry): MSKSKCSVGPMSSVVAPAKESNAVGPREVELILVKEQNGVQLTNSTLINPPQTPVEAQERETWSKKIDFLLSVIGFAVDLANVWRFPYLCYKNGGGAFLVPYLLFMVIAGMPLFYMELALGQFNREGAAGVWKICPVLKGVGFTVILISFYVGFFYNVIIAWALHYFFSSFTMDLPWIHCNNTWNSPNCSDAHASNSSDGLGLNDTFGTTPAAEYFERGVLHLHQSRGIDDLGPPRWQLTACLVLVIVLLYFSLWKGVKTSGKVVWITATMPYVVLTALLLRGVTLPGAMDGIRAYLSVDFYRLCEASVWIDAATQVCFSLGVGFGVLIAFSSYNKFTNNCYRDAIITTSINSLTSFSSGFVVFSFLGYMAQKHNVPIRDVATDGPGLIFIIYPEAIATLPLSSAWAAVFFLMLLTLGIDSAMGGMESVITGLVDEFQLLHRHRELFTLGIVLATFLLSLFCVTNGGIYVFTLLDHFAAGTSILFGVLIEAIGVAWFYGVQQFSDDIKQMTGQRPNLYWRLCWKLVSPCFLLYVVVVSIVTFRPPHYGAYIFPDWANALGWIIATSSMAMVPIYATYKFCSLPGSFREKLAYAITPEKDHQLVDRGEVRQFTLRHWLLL
T1 sequence (P31652 whole entry): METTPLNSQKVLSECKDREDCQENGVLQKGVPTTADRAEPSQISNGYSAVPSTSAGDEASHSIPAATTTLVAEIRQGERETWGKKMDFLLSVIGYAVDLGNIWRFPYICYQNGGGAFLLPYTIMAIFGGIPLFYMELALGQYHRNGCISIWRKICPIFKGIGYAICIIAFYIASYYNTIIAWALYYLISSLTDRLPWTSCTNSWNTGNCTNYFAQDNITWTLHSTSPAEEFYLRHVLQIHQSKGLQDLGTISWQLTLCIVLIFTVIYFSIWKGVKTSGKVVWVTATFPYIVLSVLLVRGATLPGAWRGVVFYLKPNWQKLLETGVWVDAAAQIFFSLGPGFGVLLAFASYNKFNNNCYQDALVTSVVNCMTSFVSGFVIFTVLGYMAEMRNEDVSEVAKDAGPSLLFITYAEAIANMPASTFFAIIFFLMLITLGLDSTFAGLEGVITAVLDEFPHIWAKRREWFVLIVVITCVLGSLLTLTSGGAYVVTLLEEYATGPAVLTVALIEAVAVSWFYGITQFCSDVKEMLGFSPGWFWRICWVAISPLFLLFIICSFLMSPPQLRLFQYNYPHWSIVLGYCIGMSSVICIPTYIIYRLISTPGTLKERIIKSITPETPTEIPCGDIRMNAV
T2 sequence (Q9WTR4 whole entry): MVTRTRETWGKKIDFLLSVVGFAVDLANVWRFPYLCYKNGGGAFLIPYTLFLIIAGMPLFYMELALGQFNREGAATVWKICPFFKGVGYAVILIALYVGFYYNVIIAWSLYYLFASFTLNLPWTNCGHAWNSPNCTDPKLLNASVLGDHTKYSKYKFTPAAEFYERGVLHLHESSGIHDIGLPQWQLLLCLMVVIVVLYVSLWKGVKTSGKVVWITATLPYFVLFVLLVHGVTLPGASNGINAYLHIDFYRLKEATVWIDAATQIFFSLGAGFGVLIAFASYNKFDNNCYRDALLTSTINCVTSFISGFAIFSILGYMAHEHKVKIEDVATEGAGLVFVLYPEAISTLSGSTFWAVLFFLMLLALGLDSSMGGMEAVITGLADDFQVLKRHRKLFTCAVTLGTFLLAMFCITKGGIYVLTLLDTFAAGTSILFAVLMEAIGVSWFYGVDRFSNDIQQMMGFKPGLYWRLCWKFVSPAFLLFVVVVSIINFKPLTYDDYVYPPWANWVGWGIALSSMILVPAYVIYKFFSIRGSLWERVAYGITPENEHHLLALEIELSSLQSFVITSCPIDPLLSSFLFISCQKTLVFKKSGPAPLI

SMILES | IC50 [1] [nM] | IC50 [2] [nM] | Ki [3] [nM] | IC50 [4] [nM] | Ki [5] [nM]
COC(=O)C1C(c2ccc(F)c(C)c2)CC2CCC1N2C (centres undefined) | 1160 | 148 | 258 | 13.7 | 74
COC(=O)C1C(c2ccc(C)c(F)c2)CC2CCC1N2C (centres undefined) | 1150 |  | 282 | 7.38 | 22.4
COC(=O)C1C2CCC(CC1c1cccc(F)c1)N2 (centres undefined) | 110 | 9.7 | 26.8 | 2.36 | 4
COC(=O)C1C2CCC(CC1c1ccc(F)c(C)c1)N2 (centres undefined) | 69.8 | 4.23 | 17.1 | 9.38 | 2.12
COC(=O)C1C2CCC(CC1c1ccc(C)c(F)c1)N2 (centres undefined) | 97.4 | 0.86 | 23.8 | 9 | 0.43
COC(=O)C1C2CCC(CC1c1ccc(F)c(F)c1)N2 (centres undefined) | 226 | 6.3 | 55.3 | 5.61 | 2.6
COC(=O)C1C2CCC(CC1c1cc(F)cc(F)c1)N2 (centres undefined) | 55.8 | 4.1 | 13.7 | 2.35 | 2.05
